Laboratory results from ChEMBL document CHEMBL1141693, “Discovery of benzoylpiperazines as a novel class of potent and selective GlyT1 inhibitors” (Bioorg Med Chem Lett, 2008).
Converted amounts (≈) assume the structure as drawn. The source made the active and inactive calls. The rule behind the calls is not given here.

Key:
[1] = target: T1, Sodium- and chloride-dependent glycine transporter 1 (Homo sapiens, UniProt P48067); assay: Inhibition of [3H]glycine uptake at human glycine transporter 1 expressed in CHO cells by scintillation counter; type: cell-based
T1 sequence (P48067 whole entry): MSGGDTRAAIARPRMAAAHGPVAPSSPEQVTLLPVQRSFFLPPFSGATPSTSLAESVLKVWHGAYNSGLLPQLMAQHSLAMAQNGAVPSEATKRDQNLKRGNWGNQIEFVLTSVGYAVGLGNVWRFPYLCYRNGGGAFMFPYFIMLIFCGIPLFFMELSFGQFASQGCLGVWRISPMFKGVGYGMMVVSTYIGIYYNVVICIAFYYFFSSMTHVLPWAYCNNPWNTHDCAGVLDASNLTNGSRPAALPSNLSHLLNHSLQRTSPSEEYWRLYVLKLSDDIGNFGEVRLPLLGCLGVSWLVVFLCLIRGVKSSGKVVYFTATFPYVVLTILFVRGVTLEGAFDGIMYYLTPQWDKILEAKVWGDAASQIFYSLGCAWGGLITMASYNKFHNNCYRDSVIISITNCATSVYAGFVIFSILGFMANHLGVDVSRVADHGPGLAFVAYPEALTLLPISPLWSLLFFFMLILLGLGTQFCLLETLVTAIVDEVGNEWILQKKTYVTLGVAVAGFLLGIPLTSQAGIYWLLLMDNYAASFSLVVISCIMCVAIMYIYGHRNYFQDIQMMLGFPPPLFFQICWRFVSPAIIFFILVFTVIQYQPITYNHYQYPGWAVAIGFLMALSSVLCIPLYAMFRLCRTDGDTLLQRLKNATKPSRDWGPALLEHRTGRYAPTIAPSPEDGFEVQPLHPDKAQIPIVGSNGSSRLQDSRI

[2] = target: T2, Sodium- and chloride-dependent glycine transporter 2 (Homo sapiens, UniProt Q9Y345); assay: Inhibition of [3H]glycine uptake at human glycine transporter 2 expressed in CHO cells by scintillation counter; type: cell-based
T2 sequence (Q9Y345 whole entry): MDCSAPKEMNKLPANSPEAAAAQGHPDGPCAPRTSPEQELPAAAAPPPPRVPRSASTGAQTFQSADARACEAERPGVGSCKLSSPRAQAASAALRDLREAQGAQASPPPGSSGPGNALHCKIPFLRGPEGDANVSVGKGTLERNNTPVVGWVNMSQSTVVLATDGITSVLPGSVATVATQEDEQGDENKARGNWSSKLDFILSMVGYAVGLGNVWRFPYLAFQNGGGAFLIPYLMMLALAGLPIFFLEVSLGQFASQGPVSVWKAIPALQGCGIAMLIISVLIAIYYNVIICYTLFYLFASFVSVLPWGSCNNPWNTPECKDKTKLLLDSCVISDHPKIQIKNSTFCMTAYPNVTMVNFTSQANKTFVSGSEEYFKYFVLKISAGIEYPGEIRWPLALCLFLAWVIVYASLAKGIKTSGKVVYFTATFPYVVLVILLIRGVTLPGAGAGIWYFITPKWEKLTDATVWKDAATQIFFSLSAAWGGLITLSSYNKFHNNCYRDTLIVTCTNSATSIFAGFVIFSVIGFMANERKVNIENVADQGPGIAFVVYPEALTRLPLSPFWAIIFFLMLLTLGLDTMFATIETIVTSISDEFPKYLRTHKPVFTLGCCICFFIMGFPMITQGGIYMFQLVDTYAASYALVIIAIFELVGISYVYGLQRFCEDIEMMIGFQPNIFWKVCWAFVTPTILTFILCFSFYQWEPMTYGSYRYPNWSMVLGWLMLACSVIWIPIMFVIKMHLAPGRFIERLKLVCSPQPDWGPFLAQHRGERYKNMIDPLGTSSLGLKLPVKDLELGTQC
Summary of the method: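 [³H]-glycine uptake inhibition in cells transfected with human GlyT2 cDNA. EC50 is the average of at least two independent experiments.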

Homo sapiens = species: Homo sapiens; assay: Selectivity ratio of IC50 for human glycine transporter 2 to IC50 for human glycine transporter 1
Summary of the method: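 [³H]-glycine uptake inhibition in cells transfected with human GlyT1 or human GlyT2 cDNA. Each EC50 is the average of at least two independent experiments. Selectivity is the ratio of GlyT2 EC50 to GlyT1 EC50.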

[3] = Aqueous solubility in phosphate buffer at pH 6.5 by lyophilization solubility assay; type: physicochemical
Summary of the method: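 Aqueous solubility was measured at pH 6.5 in a lyophilization solubility assay.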

[4] = Membrane permeability by PAMPA; type: ADME; conditions: read-out: permeability
Summary of the method: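 PAMPA artificial-membrane permeation, reported as the permeation constant Pe in 10^-6 cm/s.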

Liver microsomes [5] = assay: Metabolic stability in rat liver microsomes assessed as intrinsic clearance per […] of protein; type: ADME, Microsome
Summary of the method: (§1)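 Intrinsic clearance measured in liver microsomes from rat, mouse or human, expressed per mg microsomal protein.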

Liver microsomes [6] = assay: Metabolic stability in human liver microsomes assessed as intrinsic clearance per […] of protein; type: ADME, Microsome; summary of the method: as §1
[7] = Metabolic stability in mouse liver microsomes assessed as intrinsic clearance per […] of protein; type: ADME, Microsome; summary of the method: as §1
[8] = Fraction unbound in mouse plasma at 10 mg/kg, po; type: ADME, organism-based; set-up: dose 10 mg/kg, route oral
Cytochrome P450 2D6 = Cytochrome P450 2D6 (Homo sapiens, UniProt P10635); assay: Inhibition of CYP2D6; type: ADME
[9] = target: T3, Sodium- and chloride-dependent glycine transporter 2 (Homo sapiens) (UniProt Q9Y345); assay: Inhibition of [3H]glycine uptake at human glycine transporter 2 expressed in CHO cells at 30 uM by scintillation counter; type: cell-based
T3 sequence (whole entry): T2 sequence (Q9Y345 whole entry)

[10] = Clearance in mouse at 2 mg/kg, iv; type: ADME, organism-based; set-up: dose 2 mg/kg, route intravenous; conditions: in vivo
[11] = Volume of distribution at steady state in mouse at 2 mg/kg, iv; type: ADME, organism-based; set-up: dose 2 mg/kg, route intravenous; conditions: in vivo, read-out: Vdss
[12] = Oral bioavailability in mouse at 10 mg/kg; type: ADME, organism-based; conditions: in vivo
[13] = Half life in mouse at 10 mg/kg, po; type: ADME, organism-based; set-up: dose 10 mg/kg, route oral; conditions: in vivo
[14] = Cmax in mouse plasma at 10 mg/kg, po; type: ADME, organism-based; set-up: dose 10 mg/kg, route oral
[15] = Cmax in mouse brain at 10 mg/kg, po; type: ADME, organism-based; set-up: dose 10 mg/kg, route oral
[16] = Ratio of drug level in brain to plasma in mouse at 10 mg/kg, po; type: ADME, organism-based; set-up: dose 10 mg/kg, route oral; conditions: read-out: BPR
Summary of the method: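 Mouse pharmacokinetics after a 10 mg/kg oral dose. Brain/plasma ratio taken from brain Cmax (ng/g) and plasma Cmax (ng/mL). Values are the average of two independent experiments.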

[17] = Inhibition of phosphodiesterase at 10 uM
Summary of the method: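 CEREP selectivity panel of 80 targets: transmembrane and soluble receptors, enzymes, ion channels and monoamine transporters. Single test concentration of 10 µM; read-out is percent inhibition.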

MAO-A = target: T4, MAO-A (Homo sapiens, UniProt P21397); assay: Inhibition of MAOA at 10 uM
T4 sequence (P21397 whole entry): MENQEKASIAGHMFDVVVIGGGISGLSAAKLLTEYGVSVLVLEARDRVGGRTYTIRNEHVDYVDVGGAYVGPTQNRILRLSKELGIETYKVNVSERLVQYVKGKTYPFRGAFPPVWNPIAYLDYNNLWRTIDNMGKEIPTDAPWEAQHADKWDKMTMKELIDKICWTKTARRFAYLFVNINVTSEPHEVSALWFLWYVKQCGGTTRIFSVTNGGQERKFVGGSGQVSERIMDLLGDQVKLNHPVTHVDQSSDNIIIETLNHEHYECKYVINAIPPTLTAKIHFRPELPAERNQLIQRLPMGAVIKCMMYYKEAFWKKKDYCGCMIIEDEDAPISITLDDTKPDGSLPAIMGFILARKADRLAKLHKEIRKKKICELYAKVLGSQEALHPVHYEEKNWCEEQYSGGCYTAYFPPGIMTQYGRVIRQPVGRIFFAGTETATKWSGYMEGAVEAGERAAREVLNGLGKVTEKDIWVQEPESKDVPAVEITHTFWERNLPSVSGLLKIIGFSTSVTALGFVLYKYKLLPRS
Summary of the method: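 CEREP selectivity screen across a panel of 80 targets (receptors, enzymes, ion channels, monoamine transporters). Percent inhibition was read at a single test concentration.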

[18] = target: T5, Catechol O-methyltransferase (Homo sapiens) (UniProt P21964); assay: Inhibition of catechol-O-methyl transferase at 10 uM
T5 sequence (whole entry): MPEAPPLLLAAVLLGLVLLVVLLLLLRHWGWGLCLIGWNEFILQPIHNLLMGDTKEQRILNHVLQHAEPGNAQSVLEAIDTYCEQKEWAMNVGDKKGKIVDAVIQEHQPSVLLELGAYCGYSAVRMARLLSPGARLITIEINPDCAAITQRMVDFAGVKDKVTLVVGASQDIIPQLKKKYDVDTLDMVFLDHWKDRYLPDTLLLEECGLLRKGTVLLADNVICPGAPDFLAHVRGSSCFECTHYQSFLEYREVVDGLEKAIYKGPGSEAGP
Summary of the method: (§2)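 Run within an outsourced CEREP selectivity screen of 80 targets (transmembrane and soluble receptors, enzymes, ion channels, monoamine transporters). The compound was tested at a single concentration and the read-out was percent inhibition of each target.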

[19] = target: Acetylcholinesterase (Homo sapiens) (UniProt P22303); assay: Inhibition of acetylcholinesterase at 10 uM; summary of the method: as §2
Sequence of Acetylcholinesterase (Homo sapiens) (P22303 whole entry): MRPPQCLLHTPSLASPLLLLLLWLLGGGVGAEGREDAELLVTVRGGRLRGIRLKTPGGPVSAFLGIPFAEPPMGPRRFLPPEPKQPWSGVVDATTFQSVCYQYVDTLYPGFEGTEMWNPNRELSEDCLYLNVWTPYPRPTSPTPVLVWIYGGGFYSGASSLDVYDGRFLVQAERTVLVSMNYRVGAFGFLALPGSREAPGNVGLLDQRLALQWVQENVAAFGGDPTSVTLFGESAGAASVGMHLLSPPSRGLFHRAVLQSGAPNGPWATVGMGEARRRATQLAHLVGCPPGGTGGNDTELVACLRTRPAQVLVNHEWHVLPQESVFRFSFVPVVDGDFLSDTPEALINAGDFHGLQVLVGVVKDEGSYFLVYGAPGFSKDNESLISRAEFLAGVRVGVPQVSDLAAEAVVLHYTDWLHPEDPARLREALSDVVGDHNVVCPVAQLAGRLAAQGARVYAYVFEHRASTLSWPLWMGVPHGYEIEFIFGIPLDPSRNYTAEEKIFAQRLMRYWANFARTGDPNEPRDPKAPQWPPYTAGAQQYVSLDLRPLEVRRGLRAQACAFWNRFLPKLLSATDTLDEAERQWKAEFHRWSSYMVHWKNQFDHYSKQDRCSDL

Sequence of Cytochrome P450 2D6 (P10635 whole entry): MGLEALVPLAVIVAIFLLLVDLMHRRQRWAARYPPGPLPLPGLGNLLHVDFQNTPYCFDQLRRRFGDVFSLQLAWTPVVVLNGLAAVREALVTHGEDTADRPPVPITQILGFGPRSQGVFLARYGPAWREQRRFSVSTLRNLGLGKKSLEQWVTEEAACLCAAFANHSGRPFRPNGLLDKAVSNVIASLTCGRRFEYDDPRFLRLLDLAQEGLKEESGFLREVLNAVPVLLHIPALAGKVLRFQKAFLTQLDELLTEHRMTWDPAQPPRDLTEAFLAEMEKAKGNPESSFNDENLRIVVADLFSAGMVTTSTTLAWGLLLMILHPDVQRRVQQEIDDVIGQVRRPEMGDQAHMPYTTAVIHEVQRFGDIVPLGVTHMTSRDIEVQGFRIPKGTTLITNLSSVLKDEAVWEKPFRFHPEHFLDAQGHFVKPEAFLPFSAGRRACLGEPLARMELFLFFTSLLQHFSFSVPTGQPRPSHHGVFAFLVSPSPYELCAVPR

| Compound | EC50 [1] | EC50 [2] | Ratio EC50 (Homo sapiens) | solubility [3] | Papp [4] | clearance (Liver microsomes [5]) | clearance (Liver microsomes [6]) | clearance [7] | also measured |
| --- | --- | --- | --- | --- | --- | --- | --- | --- | --- |
| CNS(=O)(=O)c1ccc(N2CCOCC2)c(C(=O)N2CCN(c3ccc(C(C)=O)cc3F)CC2)c1 | 100 nM | > 30000 nM | > 300 | 30 µg/mL (≈ 59.5 µM) | 5.3 ×10⁻⁶ cm/s | 106 µL/min/mg | 43 µL/min/mg | – | – |
| CS(=O)(=O)c1ccc(N2CCOCC2)c(C(=O)N2CCN(c3ccc(C(F)(F)F)cc3)CC2)c1 | 45 nM | – | – | 3 µg/mL (≈ 6.03 µM) | – | – | 10 µL/min/mg | 15 µL/min/mg | – |
| CS(=O)(=O)c1ccc(OCC2CC2)c(C(=O)N2CCN(c3ccc(C#N)cc3F)CC2)c1 | 16 nM | – | – | 31 µg/mL (≈ 67.8 µM) | 3.2 ×10⁻⁶ cm/s | – | 4 µL/min/mg | 9 µL/min/mg | fraction unbound [8]: 0.12; IC50 (Cytochrome P450 2D6): > 29100 nM; Activity [9]: inactive; clearance [10]: 9.5 mL/min/kg; Vd [11]: 2.8 L/kg; bioavailability [12]: 100%; half-life [13]: 5.8 h; Cmax [14]: 3880 ng/mL; Cmax [15]: 373 ng/g; Kp [16]: 0.1 |
| CC(=O)c1ccc(N2CCN(C(=O)c3cc(S(C)(=O)=O)ccc3N3CCOCC3)CC2)c(F)c1 | 70 nM | > 30000 nM | > 417 | 30 µg/mL (≈ 61.3 µM) | 3.1 ×10⁻⁶ cm/s | 40 µL/min/mg | 26 µL/min/mg | – | inhibition [17]: < 20%; inhibition at 10 µM (MAO-A): < 20%; inhibition [18]: < 20%; inhibition [19]: < 20% |
| CC(C)Oc1ccc(S(C)(=O)=O)cc1C(=O)N1CCN(c2ccc(C(F)(F)F)cc2)CC1 | 82 nM | – | – | 62 µg/mL (≈ 132 µM) | – | – | 0 µL/min/mg | 0 µL/min/mg | – |
| CC(=O)c1ccc(N2CCN(C(=O)c3cc(C#N)ccc3N3CCOCC3)CC2)c(F)c1 | 180 nM | 13000 nM | 72 | < 1 µg/mL | 6.1 ×10⁻⁶ cm/s | 53 µL/min/mg | 31 µL/min/mg | – | – |
